# Measured values: ChEMBL document CHEMBL1124824, “Synthesis and biological activity of atrial natriuretic factor analogues: effect of modifications to the disulfide bridge” (J Med Chem, 1990)
# Starred links: 1 amine or outer side, 2 acyl side, 3 side chain; linkers in the order of their positions; H or OH if unused. Positions of bridges follow the written chain, without caps; N, C: chain ends. Non-standard residues stand in square brackets, D forms with d. Residues, ends and D or L forms follow the SMILES beside them. Pen = CC(C)(S)[C@H](N)C(=O)O; hCys = N[C@@H](CCS)C(=O)O; X2 = O=C(CCC[*:2])[*:1]; X1 = O=C(CC[*:2])[*:1]
# Legend:
# [1] = species: Rattus norvegicus; test: Compound was tested for the Cl- excretion for treated over control animals; format: functional
# Procedure, shortened: (§1)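 Male Sprague-Dawley rats (300-325 g) under halothane/lidocaine had femoral artery, femoral vein and bladder cannulated. After at least 1 h of recovery in restraint, they received Ringer's (1.2 mL/h), with 10-min urine collections over a 30-min control period. Infusion of 0.5 μg/kg per min for 30 min and a 30-min Ringer's recovery followed. Na+, K+ and Cl- were measured with an electrolyte analyzer, reported as treated minus control μmol/sample. Volume ratio is treated/control over three consecutive 10-min samples, six animals.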
# [2] = species: Rattus norvegicus; test: Compound was tested for the K+ excretion for treated over control animals; format: functional; procedure, shortened: as §1
# [3] = species: Rattus norvegicus; test: Compound was tested for the Na+ excretion for treated over control animals; format: functional; procedure, shortened: as §1
# [4] = species: Rattus norvegicus; test: Compound was tested for antihypertensive activity in 5/6 nephrectomized rats.; format: functional
# Procedure, shortened: (§2)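 Rats were anesthetized with halothane after skin infiltration with 2% lidocaine, and the femoral artery and vein were cannulated. After recovery, arterial pressure was recorded. A saline control period was followed by i.v. infusion in 30-min steps at 0.1, 0.2, 0.5 and 1.0 μg/kg per min (70 μL/kg per min). Hydralazine (100 μg/kg per min) was given for standardization. ED50 is in nmol/kg per min, from six animals.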
# [5] = species: Rattus norvegicus; test: Compound was tested for antihypertensive activity in DOCA nephrectomized rats.; format: functional; procedure, shortened: as §2
# [6] = system: Rattus norvegicus; test: Compound was tested for diuretic activity and the ratio of urine volume for treated over control animals was reported after infused at a dose of 0.5 ug/kg.; format: functional; procedure, shortened: as §1
# [7] = species: Rattus norvegicus; test: Compound was tested for the K+ excretion for treated over control animals.; format: functional; procedure, shortened: as §1
# [8] = species: Rattus norvegicus; test: Compound was tested for the Na+ excretion for treated over control animals.; format: functional; procedure, shortened: as §1
# [9] = target: T1, Atrial natriuretic peptide receptor 2 (Bos taurus, UniProt P46197); test: Binding affinity was determined based on the displacement of [125]r-ANF (99-126) from binding sites on bovine adrenal zona glomerulosa cell membranes (Atrionatriuretic peptide receptor B)
# T1 sequence (P46197 whole entry): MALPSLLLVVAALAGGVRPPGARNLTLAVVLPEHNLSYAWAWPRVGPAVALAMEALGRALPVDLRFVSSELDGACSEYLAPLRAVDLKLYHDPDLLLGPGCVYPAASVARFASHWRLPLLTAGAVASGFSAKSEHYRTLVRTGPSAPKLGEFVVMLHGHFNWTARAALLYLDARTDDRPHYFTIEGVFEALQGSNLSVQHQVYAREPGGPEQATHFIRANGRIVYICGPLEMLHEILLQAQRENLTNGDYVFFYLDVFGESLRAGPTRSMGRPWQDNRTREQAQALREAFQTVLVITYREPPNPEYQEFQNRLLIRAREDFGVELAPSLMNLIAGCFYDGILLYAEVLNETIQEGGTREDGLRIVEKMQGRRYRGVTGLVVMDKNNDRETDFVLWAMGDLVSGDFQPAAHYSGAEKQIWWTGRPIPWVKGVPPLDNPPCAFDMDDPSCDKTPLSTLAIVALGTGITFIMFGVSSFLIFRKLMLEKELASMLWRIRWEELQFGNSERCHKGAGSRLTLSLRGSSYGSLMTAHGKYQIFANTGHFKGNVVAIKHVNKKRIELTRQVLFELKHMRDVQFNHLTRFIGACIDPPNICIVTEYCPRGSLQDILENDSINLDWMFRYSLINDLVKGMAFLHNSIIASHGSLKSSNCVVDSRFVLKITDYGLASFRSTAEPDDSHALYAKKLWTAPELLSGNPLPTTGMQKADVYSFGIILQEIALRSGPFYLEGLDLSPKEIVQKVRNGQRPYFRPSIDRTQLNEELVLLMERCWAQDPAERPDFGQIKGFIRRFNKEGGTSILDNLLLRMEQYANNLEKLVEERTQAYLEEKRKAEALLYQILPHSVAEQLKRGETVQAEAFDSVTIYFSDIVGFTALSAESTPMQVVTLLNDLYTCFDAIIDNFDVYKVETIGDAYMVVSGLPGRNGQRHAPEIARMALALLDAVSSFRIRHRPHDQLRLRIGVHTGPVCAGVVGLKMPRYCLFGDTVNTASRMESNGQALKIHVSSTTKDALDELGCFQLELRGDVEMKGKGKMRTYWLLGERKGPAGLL
# [10] = target: T2, Atrial natriuretic peptide receptor 3 (Mus musculus, UniProt P70180); test: Binding affinity was determined based on the displacement of [125]r-ANF (99-126) from binding sites on mouse fibroblasts (NIH 3T3) cells (Atrionatriuretic peptide receptor C).
# T2 sequence (P70180 whole entry): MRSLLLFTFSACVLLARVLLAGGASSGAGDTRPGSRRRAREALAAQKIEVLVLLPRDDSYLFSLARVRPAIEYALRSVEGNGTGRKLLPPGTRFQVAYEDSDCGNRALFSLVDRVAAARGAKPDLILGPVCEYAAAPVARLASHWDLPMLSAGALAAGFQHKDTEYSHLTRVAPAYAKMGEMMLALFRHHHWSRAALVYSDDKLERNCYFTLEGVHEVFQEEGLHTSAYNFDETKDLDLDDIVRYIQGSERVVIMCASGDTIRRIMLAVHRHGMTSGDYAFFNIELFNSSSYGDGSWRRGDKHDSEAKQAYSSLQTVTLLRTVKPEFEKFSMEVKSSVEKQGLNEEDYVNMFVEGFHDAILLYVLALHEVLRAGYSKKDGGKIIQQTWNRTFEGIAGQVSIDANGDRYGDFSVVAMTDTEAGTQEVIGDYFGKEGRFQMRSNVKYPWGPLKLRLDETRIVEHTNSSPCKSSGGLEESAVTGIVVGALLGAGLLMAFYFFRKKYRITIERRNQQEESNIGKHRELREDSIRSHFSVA
# [11] = species: Oryctolagus cuniculus; test: Compound was tested for the inhibition of the stimulated contractions of the superfused rabbit thoracic aortic rings.; format: functional, Aorta
# Procedure, shortened: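 Rabbit thoracic aorta rings (4 mm) were held isometrically at 10-g resting tension, superfused and precontracted with phenylephrine. Test peptide was added to the superfusate above the tissue in successively higher doses after each recovery. Doses were based on peptide content. EC50 came from the dose-response curve, mean of three determinations ± SEM.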
Structure (SMILES),Electrolyte excretion [1] [umol/sample],Electrolyte excretion [2] [uM sample-1],Electrolyte excretion [3] [uM sample-1],ED50 [4] [nM/min/kg],ED50 [5] [nM/min/kg],Ratio [6],Electrolyte excretion [7] [uM sample-1],Electrolyte excretion [8] [uM sample-1],IC50 [9] [nM],IC50 [10] [nM],EC50 [11] [M 50ul-1]
CC[C@H](C)[C@@H]1NC(=O)[C@H](CCCN=C(N)N)NC(=O)[C@H](CC(=O)O)NC(=O)[C@H]([C@@H](C)CC)NC(=O)[C@H](CCCN=C(N)N)NC(=O)CNC(=O)CNC(=O)[C@H](Cc2ccccc2)NC(=O)[C@@H](NC(=O)[C@H](CO)NC(=O)[C@H](CO)NC(=O)[C@H](CCCN=C(N)N)NC(=O)[C@H](CC(C)C)NC(=O)[C@@H](N)CO)CSSC[C@@H](C(=O)N[C@@H](CC(N)=O)C(=O)N[C@@H](CO)C(=O)N[C@@H](Cc2ccccc2)C(=O)N[C@@H](CCCN=C(N)N)C(=O)N[C@@H](Cc2ccc(O)cc2)C(=O)O)NC(=O)CNC(=O)[C@H](CC(C)C)NC(=O)CNC(=O)[C@H](CO)NC(=O)[C@H](CCC(N)=O)NC(=O)[C@H](C)NC(=O)CNC1=O,72.4,16.2,57.4,0.14,0.1,3.1,,,,,
CC[C@H](C)[C@@H]1NC(=O)[C@H](CCCN=C(N)N)NC(=O)[C@H](CC(=O)O)NC(=O)[C@H]([C@@H](C)CC)NC(=O)[C@H](CCCN=C(N)N)NC(=O)CNC(=O)CNC(=O)[C@H](Cc2ccccc2)NC(=O)CCC=CC[C@@H](C(=O)N[C@@H](CC(N)=O)C(=O)N[C@@H](CO)C(=O)N[C@@H](Cc2ccccc2)C(=O)N[C@@H](CCCN=C(N)N)C(=O)N[C@@H](Cc2ccc(O)cc2)C(=O)O)NC(=O)CNC(=O)[C@H](CC(C)C)NC(=O)CNC(=O)[C@H](CO)NC(=O)[C@H](CCC(N)=O)NC(=O)[C@H](C)NC(=O)CNC1=O,7.3,,,1.2,,2.5,3.2,0.4,,,
CC[C@H](C)[C@@H]1NC(=O)[C@H](CCCN=C(N)N)NC(=O)[C@H](CC(=O)O)NC(=O)[C@H]([C@@H](C)CC)NC(=O)[C@H](CCCN=C(N)N)NC(=O)CNC(=O)CNC(=O)[C@H](Cc2ccccc2)NC(=O)CCCSC[C@@H](C(=O)N[C@@H](CC(N)=O)C(=O)N[C@@H](CO)C(=O)N[C@@H](Cc2ccccc2)C(=O)N[C@@H](CCCN=C(N)N)C(=O)N[C@@H](Cc2ccc(O)cc2)C(=O)O)NC(=O)CNC(=O)[C@H](CC(C)C)NC(=O)CNC(=O)[C@H](CO)NC(=O)[C@H](CCC(N)=O)NC(=O)[C@H](C)NC(=O)CNC1=O (FGGRIDRIGAQSGLGCNSFRY-OH; linker N-16 via X2),41.1,10.2,34,1.1,0.72,2.8,,,,,
CC[C@H](C)[C@@H]1NC(=O)[C@H](CCCN=C(N)N)NC(=O)[C@H](CC(=O)O)NC(=O)[C@H]([C@@H](C)CC)NC(=O)[C@H](CCCN=C(N)N)NC(=O)CNC(=O)CNC(=O)[C@H](Cc2ccccc2)NC(=O)CCCSC(C)(C)[C@@H](C(=O)N[C@@H](CC(N)=O)C(=O)N[C@@H](CO)C(=O)N[C@@H](Cc2ccccc2)C(=O)N[C@@H](CCCN=C(N)N)C(=O)N[C@@H](Cc2ccc(O)cc2)C(=O)O)NC(=O)CNC(=O)[C@H](CC(C)C)NC(=O)CNC(=O)[C@H](CO)NC(=O)[C@H](CCC(N)=O)NC(=O)[C@H](C)NC(=O)CNC1=O (FGGRIDRIGAQSGLG[Pen]NSFRY-OH; linker N-16 via X2),39.6,24.8,17.9,0.11,0.14,3,,,,,
CC[C@H](C)[C@@H]1NC(=O)[C@H](CCCN=C(N)N)NC(=O)[C@H](CC(=O)O)NC(=O)[C@H]([C@@H](C)CC)NC(=O)[C@H](CCCN=C(N)N)NC(=O)CNC(=O)CNC(=O)[C@H](Cc2ccccc2)NC(=O)CCSCC[C@@H](C(=O)N[C@@H](CC(N)=O)C(=O)N[C@@H](CO)C(=O)N[C@@H](Cc2ccccc2)C(=O)N[C@@H](CCCN=C(N)N)C(=O)N[C@@H](Cc2ccc(O)cc2)C(=O)O)NC(=O)CNC(=O)[C@H](CC(C)C)NC(=O)CNC(=O)[C@H](CO)NC(=O)[C@H](CCC(N)=O)NC(=O)[C@H](C)NC(=O)CNC1=O (FGGRIDRIGAQSGLG[hCys]NSFRY-OH; linker N-16 via X1),15.9,3.5,7.2,1.2,0.83,1.7,,,,,
CC[C@H](C)[C@@H]1NC(=O)[C@H](CCCN=C(N)N)NC(=O)[C@H](CC(=O)O)NC(=O)[C@H]([C@@H](C)CC)NC(=O)[C@H](CCCN=C(N)N)NC(=O)CNC(=O)CNC(=O)[C@H](Cc2ccccc2)NC(=O)[C@@H](N)CSSC[C@@H](C(=O)N[C@@H](CC(N)=O)C(=O)N[C@@H](CO)C(=O)N[C@@H](Cc2ccccc2)C(=O)N[C@@H](CCCN=C(N)N)C(=O)N[C@@H](Cc2ccc(O)cc2)C(=O)O)NC(=O)CNC(=O)[C@H](CC(C)C)NC(=O)CNC(=O)[C@H](CO)NC(=O)[C@H](CCC(N)=O)NC(=O)[C@H](C)NC(=O)CNC1=O (H-CFGGRIDRIGAQSGLGCNSFRY-OH; disulfide 1-17),28.5,12.9,15.9,,0.1,,,,3.6,0.5,3.1e-10
CC[C@H](C)[C@@H]1NC(=O)[C@H](CCCN=C(N)N)NC(=O)[C@H](CC(=O)O)NC(=O)[C@H]([C@@H](C)CC)NC(=O)[C@H](CCCN=C(N)N)NC(=O)CNC(=O)CNC(=O)[C@H](Cc2ccccc2)NC(=O)[C@@H](NC(=O)[C@H](CO)NC(=O)[C@@H](N)CO)CSSC[C@@H](C(=O)N[C@@H](CC(N)=O)C(=O)N[C@@H](CO)C(=O)N[C@@H](Cc2ccccc2)C(=O)N[C@@H](CCCN=C(N)N)C(=O)N[C@@H](Cc2ccc(O)cc2)C(=O)O)NC(=O)CNC(=O)[C@H](CC(C)C)NC(=O)CNC(=O)[C@H](CO)NC(=O)[C@H](CCC(N)=O)NC(=O)[C@H](C)NC(=O)CNC1=O (H-SSCFGGRIDRIGAQSGLGCNSFRY-OH; disulfide 3-19),,23,79.6,0.13,0.16,2.7,,,,,
